Source: ChEMBL document CHEMBL1138390, “Synthesis and biological evaluation of novel T-type calcium channel blockers” (Bioorg Med Chem Lett, 2007)

Columns and labels:
Homo sapiens = organism: Homo sapiens; assay: Selectivity index, ratio of T-type calcium channel Cav3.1 to N-type calcium channel at 10 uM
[1] = biological target: T1, Voltage-dependent T-type calcium channel subunit alpha-1G (Homo sapiens, UniProt O43497); assay: Inhibition of T-type calcium channel Cav3.1 expressed in HEK293 cells co-expressing alpha1G subunit at 10 uM by whole-cell patch clamp method; format: cell-based
In short: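 α1G T-type channel expressed in HEK293 cells, whole-cell patch clamp. Percent inhibition of α1G currents at a single test concentration, given as mean ± SE from n ≥ 4 repeats. IC50 is the molar concentration giving 50% current inhibition, obtained by fitting raw data to dose–response curves.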

[2] = biological target: Voltage-dependent N-type calcium channel subunit alpha-1B (Homo sapiens) (UniProt Q00975); assay: Inhibition of N-type calcium channel expressed in HEK293 cells co-expressing Alpha-1B subunit at 10 uM; format: cell-based
In short: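 N-type α1B channel expressed in HEK293 cells. Percent current inhibition at a single test concentration, reported as mean ± SE from n ≥ 4 repeated measurements. Inhibition below 1% was recorded as no blocking.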

[3] = biological target: T1, Voltage-dependent T-type calcium channel subunit alpha-1G; assay: Inhibition of T-type calcium channel Cav3.1 expressed in HEK293 cells co-expressing alpha1G subunit by whole-cell patch clamp method; format: cell-based
[4] = biological target: Voltage-dependent T-type calcium channel subunit alpha-1H (Homo sapiens) (UniProt O95180); assay: Inhibition of T-type calcium channel Cav3.2 expressed in Xenopus oocytes coexpressing alpha-1H subunit at 100 uM by two-electrode voltage clamp method
Chain of Voltage-dependent T-type calcium channel subunit alpha-1H (Homo sapiens) (O95180 whole entry): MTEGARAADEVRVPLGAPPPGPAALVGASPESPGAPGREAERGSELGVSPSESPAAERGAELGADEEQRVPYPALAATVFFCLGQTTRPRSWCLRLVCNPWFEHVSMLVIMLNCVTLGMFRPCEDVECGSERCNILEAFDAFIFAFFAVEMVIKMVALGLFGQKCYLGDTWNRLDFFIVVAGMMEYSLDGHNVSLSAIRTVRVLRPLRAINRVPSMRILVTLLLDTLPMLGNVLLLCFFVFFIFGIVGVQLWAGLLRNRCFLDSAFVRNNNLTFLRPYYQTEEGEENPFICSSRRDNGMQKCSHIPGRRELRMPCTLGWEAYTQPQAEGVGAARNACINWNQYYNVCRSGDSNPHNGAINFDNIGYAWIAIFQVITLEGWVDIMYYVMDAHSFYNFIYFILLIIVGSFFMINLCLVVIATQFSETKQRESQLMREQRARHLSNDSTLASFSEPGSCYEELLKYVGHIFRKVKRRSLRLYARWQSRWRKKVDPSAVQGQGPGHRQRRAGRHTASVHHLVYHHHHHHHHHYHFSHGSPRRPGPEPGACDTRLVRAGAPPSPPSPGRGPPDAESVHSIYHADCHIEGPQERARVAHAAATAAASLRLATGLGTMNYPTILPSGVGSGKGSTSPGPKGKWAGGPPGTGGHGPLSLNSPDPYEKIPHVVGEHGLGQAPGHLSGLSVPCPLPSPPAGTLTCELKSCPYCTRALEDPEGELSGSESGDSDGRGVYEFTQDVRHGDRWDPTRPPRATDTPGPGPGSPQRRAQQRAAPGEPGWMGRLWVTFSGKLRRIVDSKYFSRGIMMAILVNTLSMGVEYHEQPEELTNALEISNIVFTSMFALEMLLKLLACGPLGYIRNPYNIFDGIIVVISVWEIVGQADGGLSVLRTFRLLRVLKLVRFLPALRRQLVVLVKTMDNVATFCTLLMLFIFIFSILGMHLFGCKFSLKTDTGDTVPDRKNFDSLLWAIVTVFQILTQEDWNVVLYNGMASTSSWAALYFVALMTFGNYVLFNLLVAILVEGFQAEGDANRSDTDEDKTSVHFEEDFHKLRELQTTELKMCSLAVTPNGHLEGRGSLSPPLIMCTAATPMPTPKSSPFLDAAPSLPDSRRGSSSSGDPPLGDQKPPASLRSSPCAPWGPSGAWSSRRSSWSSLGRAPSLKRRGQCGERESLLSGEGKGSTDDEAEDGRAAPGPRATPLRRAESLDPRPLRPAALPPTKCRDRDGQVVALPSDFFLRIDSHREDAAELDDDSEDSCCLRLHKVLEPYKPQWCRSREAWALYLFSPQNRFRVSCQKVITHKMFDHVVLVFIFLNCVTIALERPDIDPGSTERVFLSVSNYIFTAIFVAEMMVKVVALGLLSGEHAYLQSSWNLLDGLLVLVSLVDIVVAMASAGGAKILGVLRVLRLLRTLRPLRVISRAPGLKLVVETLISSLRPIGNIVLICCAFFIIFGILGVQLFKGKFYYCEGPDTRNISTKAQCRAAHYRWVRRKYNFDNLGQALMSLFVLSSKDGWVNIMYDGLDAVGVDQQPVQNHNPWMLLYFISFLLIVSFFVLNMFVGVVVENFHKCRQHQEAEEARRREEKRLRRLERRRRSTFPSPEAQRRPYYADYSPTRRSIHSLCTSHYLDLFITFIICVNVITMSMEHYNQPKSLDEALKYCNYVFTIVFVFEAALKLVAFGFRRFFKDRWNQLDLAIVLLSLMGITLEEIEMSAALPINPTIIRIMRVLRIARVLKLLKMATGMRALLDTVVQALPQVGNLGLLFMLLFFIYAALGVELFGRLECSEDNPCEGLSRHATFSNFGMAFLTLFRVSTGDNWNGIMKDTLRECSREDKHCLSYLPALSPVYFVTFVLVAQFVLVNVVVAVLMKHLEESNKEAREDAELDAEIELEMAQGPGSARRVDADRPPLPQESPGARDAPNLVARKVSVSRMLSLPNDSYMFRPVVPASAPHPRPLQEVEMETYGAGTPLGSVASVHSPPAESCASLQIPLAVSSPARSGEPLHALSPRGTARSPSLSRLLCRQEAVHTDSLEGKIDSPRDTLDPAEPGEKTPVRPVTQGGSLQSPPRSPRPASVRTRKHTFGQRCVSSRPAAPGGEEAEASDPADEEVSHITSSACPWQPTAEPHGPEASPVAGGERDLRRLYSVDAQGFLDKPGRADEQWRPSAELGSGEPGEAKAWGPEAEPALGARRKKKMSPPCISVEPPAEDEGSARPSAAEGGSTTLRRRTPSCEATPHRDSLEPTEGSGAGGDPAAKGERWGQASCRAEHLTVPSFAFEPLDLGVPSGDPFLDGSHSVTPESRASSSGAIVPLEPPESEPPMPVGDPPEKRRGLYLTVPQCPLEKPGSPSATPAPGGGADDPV

Chain of Voltage-dependent N-type calcium channel subunit alpha-1B (Homo sapiens) (Q00975 whole entry, looked up): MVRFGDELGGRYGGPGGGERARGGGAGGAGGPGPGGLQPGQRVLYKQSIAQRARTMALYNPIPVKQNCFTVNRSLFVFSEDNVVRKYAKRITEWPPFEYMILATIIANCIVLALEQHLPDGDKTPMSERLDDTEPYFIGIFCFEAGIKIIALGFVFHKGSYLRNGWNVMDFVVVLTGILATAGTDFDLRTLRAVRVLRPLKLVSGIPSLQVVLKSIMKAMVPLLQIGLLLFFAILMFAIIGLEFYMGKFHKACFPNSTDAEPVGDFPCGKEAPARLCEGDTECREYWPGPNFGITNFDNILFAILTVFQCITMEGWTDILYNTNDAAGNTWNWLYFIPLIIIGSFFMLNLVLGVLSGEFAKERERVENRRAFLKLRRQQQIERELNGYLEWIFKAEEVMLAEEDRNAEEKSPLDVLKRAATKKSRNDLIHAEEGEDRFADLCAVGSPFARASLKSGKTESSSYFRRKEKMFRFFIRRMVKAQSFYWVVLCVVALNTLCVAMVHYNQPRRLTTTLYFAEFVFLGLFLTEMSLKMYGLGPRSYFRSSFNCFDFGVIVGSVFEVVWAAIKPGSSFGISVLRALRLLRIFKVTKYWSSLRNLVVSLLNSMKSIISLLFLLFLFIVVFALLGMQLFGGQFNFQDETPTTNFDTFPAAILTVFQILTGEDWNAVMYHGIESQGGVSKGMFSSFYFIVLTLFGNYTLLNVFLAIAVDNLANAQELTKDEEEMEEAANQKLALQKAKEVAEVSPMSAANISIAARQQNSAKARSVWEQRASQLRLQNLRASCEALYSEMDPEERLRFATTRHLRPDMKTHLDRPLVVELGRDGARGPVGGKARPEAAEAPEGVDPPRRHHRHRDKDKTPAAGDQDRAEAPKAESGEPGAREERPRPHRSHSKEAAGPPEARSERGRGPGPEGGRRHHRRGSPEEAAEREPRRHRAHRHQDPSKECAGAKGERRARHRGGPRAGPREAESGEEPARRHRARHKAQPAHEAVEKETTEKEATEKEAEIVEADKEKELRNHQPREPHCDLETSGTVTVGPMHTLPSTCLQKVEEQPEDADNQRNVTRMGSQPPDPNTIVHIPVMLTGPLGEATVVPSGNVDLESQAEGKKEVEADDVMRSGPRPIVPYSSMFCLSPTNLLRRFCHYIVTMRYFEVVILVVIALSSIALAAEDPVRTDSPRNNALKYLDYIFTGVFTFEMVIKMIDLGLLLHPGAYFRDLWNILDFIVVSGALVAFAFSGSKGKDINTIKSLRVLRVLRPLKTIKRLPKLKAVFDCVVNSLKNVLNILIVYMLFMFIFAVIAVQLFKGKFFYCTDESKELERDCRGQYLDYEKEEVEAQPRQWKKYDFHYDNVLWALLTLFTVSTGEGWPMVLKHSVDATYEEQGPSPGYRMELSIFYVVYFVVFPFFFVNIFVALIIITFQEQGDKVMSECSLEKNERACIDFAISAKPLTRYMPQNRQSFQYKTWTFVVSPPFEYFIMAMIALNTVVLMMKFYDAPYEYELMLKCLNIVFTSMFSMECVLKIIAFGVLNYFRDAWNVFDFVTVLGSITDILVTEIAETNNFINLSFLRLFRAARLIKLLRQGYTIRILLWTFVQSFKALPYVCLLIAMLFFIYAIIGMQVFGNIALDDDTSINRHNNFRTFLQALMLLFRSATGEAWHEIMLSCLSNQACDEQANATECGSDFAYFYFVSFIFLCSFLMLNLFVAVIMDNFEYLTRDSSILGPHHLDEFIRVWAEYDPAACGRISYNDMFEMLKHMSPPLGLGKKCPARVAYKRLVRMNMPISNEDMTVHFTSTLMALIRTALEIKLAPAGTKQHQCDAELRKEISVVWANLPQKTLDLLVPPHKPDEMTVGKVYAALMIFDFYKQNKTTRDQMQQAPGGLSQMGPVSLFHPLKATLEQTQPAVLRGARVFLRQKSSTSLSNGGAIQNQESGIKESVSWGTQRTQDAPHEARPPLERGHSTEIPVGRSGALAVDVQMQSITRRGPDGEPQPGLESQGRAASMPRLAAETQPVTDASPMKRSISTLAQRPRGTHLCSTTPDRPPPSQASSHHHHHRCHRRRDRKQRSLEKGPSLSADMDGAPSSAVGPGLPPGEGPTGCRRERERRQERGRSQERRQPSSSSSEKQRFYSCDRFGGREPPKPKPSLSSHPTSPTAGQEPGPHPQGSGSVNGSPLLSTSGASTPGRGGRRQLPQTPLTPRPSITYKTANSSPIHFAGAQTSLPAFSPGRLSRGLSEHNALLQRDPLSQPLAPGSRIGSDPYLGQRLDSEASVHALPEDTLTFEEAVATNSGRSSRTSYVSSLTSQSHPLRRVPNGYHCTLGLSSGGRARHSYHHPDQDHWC

Row | Structure (SMILES) | Ratio (Homo sapiens) | inhibition [1] [%] | inhibition [2] [%] | IC50 [3] [µM] | inhibition [4] [%]
1 | COC(=O)CC1c2ccccc2N=C(NCCCCCN)N1c1ccc(-c2ccccc2)cc1 (stereo unspecified) | > 100 | – | – | – | –
2 | COC(=O)CC1c2ccccc2N=C(N(C)CCCCCN2CCCC2)N1c1ccc(-c2ccccc2)cc1 (stereo unspecified) | 2.6 | 94.9 | 36.5 | 0.34 | 88
3 | COC(=O)CC1c2ccccc2N=C(N(C)CCCCCN2CCCC2)N1c1ccccc1 (stereo unspecified) | 5.6 | 59.5 | 10.7 | 5.84 | 47.7
4 | CN(CCCCCN1CCCC1)C1=Nc2ccccc2C(CC(=O)NCc2ccccc2)N1c1ccccc1 (stereo unspecified) | 1.5 | 68.1 | 46.3 | 4.2 | 82.7

The remaining lines, values ahead:

Row | Ratio (Homo sapiens) | inhibition [1] [%] | inhibition [2] [%] | IC50 [3] [µM] | inhibition [4] [%] | Structure (SMILES)
5 | 10.1 | – | – | – | – | NCCCCCNC1=Nc2ccccc2C(CC(=O)NCc2ccccc2)N1c1ccc(-c2ccccc2)cc1 (stereo unspecified)
6 | 7.5 | 88.1 | 11.7 | – | 95.5 | CN(CCCCCN1CCCC1)C1=Nc2ccccc2C(CC(=O)NCc2ccccc2)N1c1ccc(-c2ccccc2)cc1 (stereo unspecified)
